Results: ChEMBL document CHEMBL4028916, “A Dipolar Cycloaddition Reaction To Access 6-Methyl-4,5,6,7-tetrahydro-1H-[1,2,3]triazolo[4,5-c]pyridines Enables the Discovery Synthesis and Preclinical Profiling of a P2X7 Antagonist Clinical Candidate” (J Med Chem, 2018)

Assays:
[1] = Cmax in Beagle dog at […], iv or 1.25 mg/kg, po by LC-MS/MS method; assay type: ADME, organism-based, Canis lupus familiaris; conditions: in vivo
[2] = AUC in rat at 125 mg/kg, po for 5 days; assay type: ADME, organism-based; conditions: in vivo
[3] = AUC (24 hrs) in Beagle dog at […], iv or 1.25 mg/kg, po by LC-MS/MS method; assay type: ADME, organism-based, Canis lupus familiaris; conditions: in vivo
[4] = Cmax in dog at 10 mg/kg, po for 5 days; assay type: ADME, organism-based, Canis lupus familiaris; set-up: dose 10 mg/kg, route oral; conditions: in vivo
[5] = AUC (24 hrs) in Sprague-Dawley rat at 1 mg/kg, iv or 5 mg/kg, po by LC-MS/MS method; assay type: ADME, organism-based; conditions: in vivo
Cavia porcellus = species on record: Cavia porcellus; assay: Toxicity in guinea pig; conditions: in vivo
[6] = Drug uptake in Sprague-Dawley rat plasma administered at 10 mg/kg, po measured after 0.5 hrs; assay type: ADME, organism-based
In short: (§1)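 Male Sprague Dawley rats (300–400 g) given 10 mg/kg p.o. One compound was dosed as a 0.5% HPMC suspension and the other as a 20% HP-β-cyclodextrin solution. Two animals per time point were killed with CO2 at 0.5, 2 and 6 h, and plasma and brain drug levels were taken. Data are mean ± SEM (n=2).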

Plasma = assay: Plasma concentration in dog; assay type: ADME, Canis lupus familiaris
[7] = Half life in Beagle dog at […], iv by LC-MS/MS method; assay type: ADME, organism-based, Canis lupus familiaris; conditions: in vivo
[8] = Volume of distribution at steady state in Sprague-Dawley rat at 1 mg/kg, iv or 5 mg/kg, po by LC-MS/MS method; assay type: ADME, organism-based; conditions: in vivo, read-out: Vdss
[9] = Cmax in cynomolgus monkey at 0.5 mg/kg, iv or […], po by LC-MS/MS method; assay type: ADME, organism-based, Macaca fascicularis; conditions: in vivo
[10] = Drug uptake in Sprague-Dawley rat plasma administered at 10 mg/kg, po measured after 6.0 hrs; assay type: ADME, organism-based; in short: as §1
[11] = Apparent permeability across apical to basolateral side in human Caco2 cells; assay type: ADME, cell-based; conditions: Caco-2
In short: (§2)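 Caco-2 bidirectional permeability, reported as Papp B-A/A-B (×10⁻⁶ cm/s).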

[12] = Plasma concentration in guinea pig; assay type: ADME, Cavia porcellus
[13] = Half life in Sprague-Dawley rat at 1 mg/kg, iv by LC-MS/MS method; assay type: ADME, organism-based; conditions: in vivo
In short: (§3)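 Single-dose PK in male Sprague-Dawley rats, beagle dogs or cynomolgus monkeys, given i.v. and p.o. as a solution in 50% PEG400/50% water or 20% HP-β-CD. Plasma measured by LC–MS/MS; parameters from noncompartmental analysis.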

[14] = Oral bioavailability in cynomolgus monkey at […] by LC-MS/MS method; assay type: ADME, organism-based, Macaca fascicularis; conditions: in vivo
[15] = Oral bioavailability in Beagle dog at 1.25 mg/kg by LC-MS/MS method; assay type: ADME, organism-based, Canis lupus familiaris; conditions: in vivo; in short: as §3
[16] = Oral bioavailability in Sprague-Dawley rat at 5 mg/kg by LC-MS/MS method; assay type: ADME, organism-based; conditions: in vivo; in short: as §3
[17] = Drug uptake in Sprague-Dawley rat brain administered at 10 mg/kg, po measured after 0.5 hrs; assay type: ADME, organism-based; in short: as §1
[18] = Clearance in Beagle dog at […], iv or 1.25 mg/kg, po by LC-MS/MS method; assay type: ADME, organism-based, Canis lupus familiaris; conditions: in vivo
Canis familiaris = species on record: Canis familiaris; assay: Toxicity in dog; set-up: species or system Canis lupus familiaris; conditions: in vivo
[19] = Partition coefficient, log D of the compound at pH 7.4; assay type: physicochemical; conditions: octanol/water
[20] = Volume of distribution at steady state in Beagle dog at […], iv or 1.25 mg/kg, po by LC-MS/MS method; assay type: ADME, organism-based, Canis lupus familiaris; conditions: in vivo, read-out: Vdss
[21] = Drug uptake in Sprague-Dawley rat brain administered at 10 mg/kg, po measured after 2.0 hrs; assay type: ADME, organism-based; in short: as §1
[22] = Volume of distribution at steady state in cynomolgus monkey at 0.5 mg/kg, iv or […], po by LC-MS/MS method; assay type: ADME, organism-based, Macaca fascicularis; conditions: in vivo, read-out: Vdss
[23] = Apparent permeability across basolateral to apical side in human Caco2 cells; assay type: ADME, cell-based; conditions: Caco-2; in short: as §2
[24] = Drug uptake in Sprague-Dawley rat plasma administered at 10 mg/kg, po measured after 2.0 hrs; assay type: ADME, organism-based; in short: as §1
[25] = Cmax in Sprague-Dawley rat at 1 mg/kg, iv or 5 mg/kg, po by LC-MS/MS method; assay type: ADME, organism-based; conditions: in vivo
[26] = AUC (24 hrs) in cynomolgus monkey at 0.5 mg/kg, iv or […], po by LC-MS/MS method; assay type: ADME, organism-based, Macaca fascicularis; conditions: in vivo
[27] = Drug uptake in Sprague-Dawley rat brain administered at 10 mg/kg, po measured after 6.0 hrs; assay type: ADME, organism-based; in short: as §1
[28] = Half life in cynomolgus monkey at 0.5 mg/kg, iv by LC-MS/MS method; assay type: ADME, organism-based, Macaca fascicularis; conditions: in vivo; in short: as §3
[29] = Clearance in Sprague-Dawley rat at 1 mg/kg, iv or 5 mg/kg, po by LC-MS/MS method; assay type: ADME, organism-based; conditions: in vivo
[30] = AUC in dog at 10 mg/kg, po for 5 days; assay type: ADME, organism-based, Canis lupus familiaris; conditions: in vivo
[31] = Clearance in cynomolgus monkey at 0.5 mg/kg, iv or […], po by LC-MS/MS method; assay type: ADME, organism-based, Macaca fascicularis; conditions: in vivo
[32] = Cmax in rat at 125 mg/kg, po for 5 days; assay type: ADME, organism-based; set-up: dose 125 mg/kg, route oral; conditions: in vivo

For `C[C@H]1Cc2c(nnn2-c2ncc(F)cn2)CN1C(=O)c1ccnc(C(F)(F)F)c1F` [ZANVIPIXANT], the Cmax [1] was 1120 ng/mL, the AUC at 120 h [2] was 291000 ng·h/mL and the AUC at 24 h [3] was 23300 ng·h/mL. For the same molecule, the Cmax [4] was 10700 ng/mL, the AUC at 24 h [5] was 17500 ng·h/mL and the NOAEL (Cavia porcellus) was 1850 ng/mL. The concentration at 0.5 h [6] was 3190 ng/mL, the Cp (Plasma) was 2820 ng/mL and the half-life [7] was 21.2 h. The Vd [8] was 1.7 L/kg, the Cmax [9] was 1860 ng/mL and the concentration at 6 h [10] was 2440 ng/mL. It also gave a Papp A→B [11] of 35 ×10⁻⁶ cm/s, a Cp [12] of 4095 ng/mL and a half-life [13] of 5.6 h. For the same molecule, the bioavailability [14] was 97%, the bioavailability [15] was 98% and the bioavailability [16] was 81%. The concentration at 0.5 h [17] was 3040 ng/mL, the clearance [18] was 0.8 mL/min/kg and the NOAEL (Canis familiaris) was 1280 ng/mL. It also gave a logD [19] of 1.65, a Vd [20] of 1.4 L/kg and a concentration at 2 h [21] of 2910 ng/mL. The Vd [22] was 1.3 L/kg, the Papp B→A [23] was 45 ×10⁻⁶ cm/s and the concentration at 2 h [24] was 3430 ng/mL. The Cmax [25] was 1750 ng/mL, the AUC at 24 h [26] was 16300 ng·h/mL and the concentration at 6 h [27] was 1990 ng/mL. The half-life [28] was 6 h, the clearance [29] was 3.7 mL/min/kg and the AUC at 120 h [30] was 167000 ng·h/mL. For the same molecule, the clearance [31] was 2.6 mL/min/kg and the Cmax [32] was 26000 ng/mL.
